Measurements: ChEMBL document CHEMBL1134534, “Phenylpiperazinylalkylamino substituted pyridazinones as potent alpha(1) adrenoceptor antagonists” (J Med Chem, 2001)
The source made the active and inactive calls. The calls are words filed in the database; no cut-off is given here.

Key:
[1] = target: T1, Alpha-1A adrenergic receptor (Homo sapiens, UniProt P35348); experiment: Binding affinity towards human cloned alpha-1A-adrenoceptor using [3H]prazosin as radioligand
T1 sequence (P35348 whole entry): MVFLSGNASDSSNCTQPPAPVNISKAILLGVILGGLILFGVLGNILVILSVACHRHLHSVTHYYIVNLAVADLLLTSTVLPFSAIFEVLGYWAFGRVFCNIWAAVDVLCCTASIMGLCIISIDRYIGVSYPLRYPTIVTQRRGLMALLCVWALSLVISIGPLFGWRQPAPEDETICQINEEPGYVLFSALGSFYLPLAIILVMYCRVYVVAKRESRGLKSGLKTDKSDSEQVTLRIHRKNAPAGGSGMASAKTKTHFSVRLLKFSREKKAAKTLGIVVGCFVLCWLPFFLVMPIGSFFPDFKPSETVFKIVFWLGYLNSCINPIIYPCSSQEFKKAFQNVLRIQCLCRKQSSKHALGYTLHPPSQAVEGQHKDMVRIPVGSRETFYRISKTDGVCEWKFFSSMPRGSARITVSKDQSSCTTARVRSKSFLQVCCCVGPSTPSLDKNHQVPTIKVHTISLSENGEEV

[2] = target: T2, Alpha-1B adrenergic receptor (Homo sapiens) (UniProt P35368); experiment: Experimental binding affinity for alpha-1B-adrenergic receptor
T2 sequence (whole entry): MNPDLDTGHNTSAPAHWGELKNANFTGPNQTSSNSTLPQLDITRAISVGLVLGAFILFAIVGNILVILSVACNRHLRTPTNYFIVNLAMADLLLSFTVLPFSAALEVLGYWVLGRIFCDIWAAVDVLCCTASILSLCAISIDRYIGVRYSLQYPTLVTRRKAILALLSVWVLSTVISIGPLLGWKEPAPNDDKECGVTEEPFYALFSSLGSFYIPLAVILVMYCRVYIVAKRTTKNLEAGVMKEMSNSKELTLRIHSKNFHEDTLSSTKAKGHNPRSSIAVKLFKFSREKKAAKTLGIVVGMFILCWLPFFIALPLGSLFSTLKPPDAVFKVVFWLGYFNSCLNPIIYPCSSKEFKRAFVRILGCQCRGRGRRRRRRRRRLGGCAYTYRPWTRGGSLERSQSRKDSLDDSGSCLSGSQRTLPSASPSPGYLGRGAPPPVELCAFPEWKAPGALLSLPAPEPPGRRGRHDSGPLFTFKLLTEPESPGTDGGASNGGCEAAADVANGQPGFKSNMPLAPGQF
Method in brief: (§1)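 Membranes (30 µg protein) from CHO cells stably transfected with each human α1 subtype. Nonspecific binding defined with 10 µM phentolamine. Filtration. IC50 from curve fit, converted to Ki by Cheng–Prusoff. Triplicates; 2–3 experiments.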

[3] = target: T3, 5-hydroxytryptamine receptor 1A (Homo sapiens, UniProt P08908); experiment: Binding affinity towards human cloned 5-hydroxytryptamine 1A receptor using [3H]8-OH-DPAT as radioligand
T3 sequence (P08908 whole entry): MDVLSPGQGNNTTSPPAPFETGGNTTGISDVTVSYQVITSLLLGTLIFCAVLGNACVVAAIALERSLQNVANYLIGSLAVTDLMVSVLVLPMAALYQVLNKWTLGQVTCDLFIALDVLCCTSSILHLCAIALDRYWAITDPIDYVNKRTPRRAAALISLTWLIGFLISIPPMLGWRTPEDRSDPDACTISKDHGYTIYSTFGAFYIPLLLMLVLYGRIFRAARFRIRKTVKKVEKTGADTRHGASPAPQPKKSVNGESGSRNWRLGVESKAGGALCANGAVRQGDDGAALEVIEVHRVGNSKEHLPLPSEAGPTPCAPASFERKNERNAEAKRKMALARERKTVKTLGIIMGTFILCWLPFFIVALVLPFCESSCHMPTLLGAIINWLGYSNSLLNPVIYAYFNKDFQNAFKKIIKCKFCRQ

[4] = target: T4, Alpha-1A adrenergic receptor (Homo sapiens) (UniProt P35348); experiment: Experimental binding affinity for alpha-1A-adrenergic receptor; method in brief: as §1
T4 sequence (whole entry): T1 sequence (P35348 whole entry)

[5] = target: T5, Alpha-1D adrenergic receptor (Homo sapiens, UniProt P25100); experiment: Binding affinity towards human cloned alpha-1D-adrenoceptor using [3H]prazosin as radioligand
T5 sequence (P25100 whole entry): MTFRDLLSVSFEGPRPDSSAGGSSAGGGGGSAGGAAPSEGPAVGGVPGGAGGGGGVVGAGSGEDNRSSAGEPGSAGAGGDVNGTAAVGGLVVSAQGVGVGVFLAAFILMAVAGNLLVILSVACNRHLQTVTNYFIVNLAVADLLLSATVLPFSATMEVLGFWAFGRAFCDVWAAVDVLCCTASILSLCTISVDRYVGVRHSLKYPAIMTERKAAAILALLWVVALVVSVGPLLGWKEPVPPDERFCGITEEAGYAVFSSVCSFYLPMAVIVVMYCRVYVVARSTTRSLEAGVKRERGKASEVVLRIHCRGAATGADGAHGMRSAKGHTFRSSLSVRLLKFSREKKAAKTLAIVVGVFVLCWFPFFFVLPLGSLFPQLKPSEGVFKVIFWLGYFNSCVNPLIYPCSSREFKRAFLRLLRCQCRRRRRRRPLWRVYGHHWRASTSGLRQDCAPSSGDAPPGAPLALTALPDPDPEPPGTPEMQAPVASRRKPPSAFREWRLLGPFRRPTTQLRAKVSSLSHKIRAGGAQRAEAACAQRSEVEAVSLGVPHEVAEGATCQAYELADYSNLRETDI

[6] = target: T6, Alpha-1B adrenergic receptor (Homo sapiens, UniProt P35368); experiment: Binding affinity towards human cloned alpha-1B-adrenoceptor using [3H]prazosin as radioligand
T6 sequence (P35368 whole entry): T2 sequence (whole entry)

[7] = target: T7, Alpha-1D adrenergic receptor (Homo sapiens) (UniProt P25100); experiment: Experimental binding affinity for alpha-1D-adrenergic receptor; method in brief: as §1
T7 sequence (whole entry): T5 sequence (P25100 whole entry)

[8] = target: T8, 5-hydroxytryptamine receptor 1A (Homo sapiens) (UniProt P08908); experiment: Percent of maximum effect on binding of [35S]GTP-gamma-S, to HeLa cell membranes expressing the human 5-hydroxytryptamine 1A receptor; type: functional
T8 sequence (whole entry): T3 sequence (P08908 whole entry)
Method in brief: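 [35S]GTPγS binding on human 5-HT1A-expressing HeLa membranes, with 30 µM GDP, compound 100 µM–0.1 nM, 20 min then 30 min at 30 °C. Stimulation given as percent increase over basal, with the maximal 5-HT response set to 100%. Emax taken from the nonlinear curve fit; 2–3 experiments.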

[9] = target: T8, 5-hydroxytryptamine receptor 1A (Homo sapiens); experiment: Ability to influence the binding of [35S]GTP-gamma-S, to HeLa cell membranes expressing the human 5-hydroxytryptamine 1A receptor; Not active; type: functional
Method in brief: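 Membranes from HeLa cells stably expressing human 5-HT1A, in 20 mM HEPES, 3 mM MgSO4, 120 mM NaCl pH 7.4. Preincubated 20 min at 30 °C with 30 µM GDP and compound (100 µM to 0.1 nM), then [35S]GTPγS (150–250 pM) added for a further 30 min at 30 °C. Nonspecific binding defined with 10 µM GTPγS. Filtration, scintillation counting. pEC50 from nonlinear curve fit; 2–3 experiments.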

| Compound | Ki [1] [nM] | pK1b [2] | Ki [3] [nM] | pK1a [4] | Ki [5] [nM] | Ki [6] [nM] | pK1d [7] | Effect [8] [%] | NA [9] |
| --- | --- | --- | --- | --- | --- | --- | --- | --- | --- |
| COc1ccccc1N1CCN(CCCNc2c(C(C)=O)c(-c3ccccc3)nn(C)c2=O)CC1 | 1.51 | 7.69 | 134 | 8.82 | 4.32 | 20.3 | 8.37 |  |  |
| COc1ccccc1N1CCN(CCNc2cc(-c3ccccc3)nn(C)c2=O)CC1 | 0.22 | 8.7 | 14 | 9.66 | 11.8 | 2.01 | 7.93 |  |  |
| CCCN(CCC)C1CCc2cccc(O)c2C1 (stereo unspecified) [8-OH-DPAT] |  |  |  |  |  | 5980 |  | 100 |  |
| COc1ccccc1N1CCN(CCNc2c(C(C)=O)c(-c3ccccc3)nn(C)c2=O)CC1 | 0.63 | 8.48 | 2.47 | 9.46 | 0.13 | 3.29 | 9.89 |  | inactive |
| COc1ccccc1N1CCN(CCCNc2cc(-c3ccccc3)nn(C)c2=O)CC1 | 2.59 | 8.26 | 127 | 8.59 | 11.8 | 5.51 | 7.93 |  |  |
| COc1ccc(Cl)cc1N1CCN(CCCNc2c(C(C)=O)c(-c3ccccc3)nn(C)c2=O)CC1 | 0.44 | 8.85 | 1000 | 8.64 | 3.92 | 1.44 | 8.41 |  |  |
| COc1ccc(Cl)cc1N1CCN(CCNc2c(C(C)=O)c(-c3ccccc3)nn(C)c2=O)CC1 | 0.28 | 8.4 | 76.2 | 9.55 | 0.41 | 3.95 | 9.39 |  |  |
| CC(=O)c1c(-c2ccccc2)nn(C)c(=O)c1NCCN1CCN(c2ccccc2F)CC1 | 0.32 | 8.42 | 24.1 | 9.49 | 0.49 | 3.77 | 9.31 |  |  |
| COc1ccc(Cl)cc1N1CCN(CCCCNc2c(C(C)=O)c(C)nn(C)c2=O)CC1 | 2.99 | 7.39 | 1.39 | 8.52 | 5.96 | 49.1 | 8.3 |  |  |
| CC(=O)c1c(-c2ccccc2)nn(C)c(=O)c1NCCN1CCN(c2ccccc2Cl)CC1 | 0.3 | 9.12 | 11.6 | 9.52 | 0.25 | 0.75 | 9.6 |  |  |
| COc1ccccc1N1CCN(c2c(C(C)=O)c(-c3ccccc3)nn(C)c2=O)CC1 | 163 | 6.59 | > 1000 | 6.79 | > 10000 | 259 | 5 |  |  |
| COc1ccc(Cl)cc1N1CCN(CCNc2cc(-c3ccccc3)nn(C)c2=O)CC1 | 1 | 8.75 | 322 | 9 | 1.07 | 1.76 | 8.97 |  |  |
| COc1ccccc1N1CCN(CCNc2c(C(=O)C(C)C)c(-c3ccccc3)nn(C)c2=O)CC1 | 0.18 | 9.19 | 10.2 | 9.74 | 0.43 | 0.64 | 9.37 |  | inactive |
| COc1ccccc1N1CCN(CCNc2c(C(C)=O)c(C)nn(C)c2=O)CC1 | 2.29 | 7.3 | 13 | 8.64 | 3.2 | 49.8 | 8.5 |  |  |
| COc1ccccc1N1CCN(CCNc2cc(C)nn(C)c2=O)CC1 | 18.6 | 7.48 | 32.1 | 7.73 | 17.7 | 33.1 | 7.75 |  |  |
| COc1ccc(Cl)cc1N1CCN(CCCNc2c(C(C)=O)c(C)nn(C)c2=O)CC1 | 0.53 | 8.1 | 11.2 | 9.29 | 5.34 | 8.04 | 8.27 |  |  |
| COc1ccc(Cl)cc1N1CCN(CCCNc2cc(-c3ccccc3)nn(C)c2=O)CC1 | 2 | 8.7 | > 1000 | 8.7 | 2.92 | 2.01 | 8.53 |  |  |
